# Measurements: ChEMBL document CHEMBL5260824, “9-Deazapurines as Broad-Spectrum Inhibitors of the ABC Transport Proteins P-Glycoprotein, Multidrug Resistance-Associated Protein 1, and Breast Cancer Resistance Protein” (J Med Chem, 2017)
# How the values were obtained:
# H69AR [1] = assay: Reversal of drug resistance in human NCI-H69AR cells expressing MRP1; assay type: functional, cell-based
# How it was run: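 Cells seeded per well (A2780/ADR 8,000; H69AR 20,000; MDCK II BCRP 3,000) with test compound at 1, 10 or 100 µM solutions added before cells. Daunorubicin (P-gp, MRP1) or SN-38 (BCRP) added to final 10 nM–10 µM. 72 h at 37 °C, then MTT viability read at 570 nm. GI50 from variable-slope nonlinear fits, compared with parental lines; three independent experiments in duplicate.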
# NCI-H69 = assay: Antiproliferative activity against human NCI-H69 cells assessed as reduction in cell viability measured for 72 hrs bt MTT assay; assay type: functional
# H69AR [2] = assay: Potentiation factor, ratio of GI50 for daunorubicin resistant human NCI-H69AR cells expressing MRP1 cells to GI50 for reversal of daunorubicin resistance in human NCI-H69AR cells assessed as daunorubicin GI50 at 10 uM (reference value: 1 uM); assay type: functional
# How it was run: (§1)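 Reversal assay: resistant lines (A2780/ADR, H69AR, MDCK II BCRP) and parental lines seeded as for MTT assay with modulator solutions of 1, 10 and 100 µM added (final 0.1, 1, 10 µM) and daunorubicin (P-gp, MRP1) or SN-38 (BCRP) at final 10 nM–10 µM. 72 h, MTT read-out; GI50 by variable-slope fit. Resistance factor = resistant/sensitive GI50; potentiation factor = GI50 without/with modulator.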
# [3] = Potentiation factor, ratio of GI50 for daunorubicin resistant human A2780 ADR cells expressing P-gp cells to GI50 for reversal of daunorubicin resistance in human A2780 ADR cells assessed as daunorubicin GI50 at 0.1 uM (reference value: 1 uM); assay type: functional; how it was run: as §1
# [4] = Potentiation factor, ratio of GI50 for daunorubicin resistant human A2780 ADR cells expressing P-gp cells to GI50 for reversal of daunorubicin resistance in human A2780 ADR cells assessed as daunorubicin GI50 at 1 uM by MTT assay (reference value: 1 uM); assay type: functional; how it was run: as §1
# H69AR [5] = assay: Potentiation factor, ratio of GI50 for daunorubicin resistant human NCI-H69AR cells expressing MRP1 cells to GI50 for reversal of daunorubicin resistance in human NCI-H69AR cells assessed as daunorubicin GI50 at 1 uM (reference value: 1 uM); assay type: functional; how it was run: as §1
# H69AR [6] = assay: Reversal of Daunorubicin resistance in human NCI-H69AR cells assessed as Daunorubicin GI50 at 10 uM measured for 72 hrs by MTT assay; assay type: functional; how it was run: as §1
# BCRP (ABCG2) = assay: Therapeutic index, ratio of GI50 for antiproliferative activity against dog MDCK-II-BCRP cells to IC50 for inhibition of BCRP (unknown origin) expressed in dog MDCK-II cells; assay type: toxicity, cell-based
# How it was run: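 Ratio of MTT-assay GI50 to transport-inhibition IC50, both in the resistant line. GI50 comes from 72 h exposure at 37 °C to dilutions up to 1000 µM, with medium as 100% and 10% DMSO as 0% viability. IC50 comes from calcein AM (A2780/ADR), daunorubicin (H69AR) or pheophorbide A (MDCK II BCRP) accumulation.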
# [7] = Reversal of Daunorubicin resistance in human A2780 ADR cells assessed as Daunorubicin GI50 at 1 uM measured for 72 hrs by MTT assay; assay type: functional; how it was run: as §1
# H69AR [8] = assay: Antiproliferative activity against human NCI-H69AR cells assessed as reduction in cell viability measured for 72 hrs bt MTT assay; assay type: functional
smiles,measurement,setting,value
N#Cc1cn(CCCc2ccccc2)c2c(N3CCN(CCc4c[nH]c5ccccc45)CC3)ncnc12,EC50,H69AR [1],0.959 µM
same,GI50,NCI-H69,55.4 µM
same,PF,H69AR [2],8.6
same,PF,[3],2
same,RatioGI50,[4],9.8
same,PF,H69AR [5],3.3
same,GI50,H69AR [6],0.445 µM
same,selectivity ratio,BCRP (ABCG2),14
same,GI50,[7],0.058 µM
same,GI50,H69AR [8],152 µM
